Test system: MS2 coat protein
Assay: apparent Kd, MS2 coat protein; higher = weaker binding; RNA-MaP array; FMN 200 µM where present
Outline: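 Two titrations, one without ligand and one with constant ligand, were run with SNAP-549-labelled MS2 coat protein from 0.7 or 1.5 nM, doubling to 3 µM. The targets were designs transcribed by stalled E. coli RNA polymerase on Illumina sequencing-chip clusters, in 100 mM Tris-HCl pH 7.5, 80 mM KCl, 4 mM MgCl2, BSA, DTT, yeast tRNA and Tween-20. The apparent Kd is the median of filtered per-cluster binding-curve fits, with green signal normalised to red-channel RNA signal and control-cluster median Fmax.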

[1] = designed as: OFF switch for flavin mononucleotide, no ligand
[2] = ligand present: flavin mononucleotide, designed as: OFF switch for flavin mononucleotide
[3] = designed as: ON switch for flavin mononucleotide, no ligand
[4] = ligand present: flavin mononucleotide, designed as: ON switch for flavin mononucleotide

| Sequence | apparent Kd [1] | apparent Kd [2] | apparent Kd [3] | apparent Kd [4] |
| --- | --- | --- | --- | --- |
| GUCAUUGACAAGAAGGCAAACAUGAGGAUCACCCAUGUUCUGCAUGUAUAUUGAGGAUAUUGCCAAUGCAUGUGGAUCACCCAA | 6.92 nM | 11 nM | – | – |
| CGUAAGAUGCAGAAGGUGUUAGCUAGAGCUACGACAUGAGGAUCACCCAUGUACUAGAAACAGUACAAGGAUAUGCAUCUUACA | – | – | 17.3 nM | 5.75 nM |
| GGGCUCGGAGGAUAUACAUGAGGAUCACCCAUGUACUCGGGCUCUAUUGGGCUCGGGUGUAGAAGGUCGGGCUC | 14.9 nM | 14.6 nM | – | – |
| UGUGCGUAUGUGAGGAUAUGCUGGUCCUUGGCUCGGCAGAAGGCACAUGAGGAUCACCCAUGUGGUGUCGUACU | 108 nM | 104 nM | – | – |
| UUGAGGUAGGAGAAGGACAGAGGCGGAAACACAAACAUGAGGAUCACCCAUGUAGGAUAUCCUAACUAACGAGAAUACCUCAAG | 6.36 nM | 6.89 nM | – | – |
| UUAUAACAGUCAGGAUAUGUAACGUACAACGGCGCAGAAGGGACAUGAGGAUCACCCAUGUUAUGGUUCUGGUACUAUGACGUU | 13.2 nM | 14.9 nM | – | – |
| ACCAAGCUAGGAUAUGCUUGGGCUCAAAUAAAUAAACACAAACAUGAGGAUCACCCAUGUAGAAGGAGCUUGCU | 12.4 nM | 15.5 nM | – | – |
| AAGAAAGUAUUGCGAGGGUAGGAGCAGGAUAUCCCAUUGGCCCUCACAUGAGGAUCACCCAUGUGGGAGAAGGGCUAUUACGUU | 6.51 nM | 13.2 nM | – | – |
| GUUGAGUGAGAGAAGGCCAGUUGGGAAAAUGAUCGACAGUGUACAGCGUGGAGGAUAUCUCAACAUGAGGAUCACCCAUGUAUA | – | – | 186 nM | 12.3 nM |
| UGAGCCUCGUGAGGAUAUACAUGAGGAUCACCCAUGUAAUAAAGUGAACGGAGGUAACUCCGAAUGUAGAAGGCACGAGGCUCA | 38 nM | 306 nM | – | – |
| GUCUUUUUACAGAAGGUGUUUAACAUGAGGAUCACCCAUGUACAAAAGGUUAAAUUUGAUAAUAACAAGGAUAUGUACUAAUCA | – | – | 292 nM | 184 nM |
| GUAGCAUACCGAGGAUAUUCAACGACAAAGUCGACAUGAGGAUCACCCAUGUGGCGAAAGCCUUGGGAGAAGGCGGAAUGCUAC | – | – | 16.5 nM | 11.1 nM |
| UGGUACAUGGGAGGAUAUGGGAAGUUAACAUGAGGAUCACCCAUGUUAUGCCGAAAGGCAAAGAACUAGAAGGCCCAUGUACCU | – | – | 16.7 nM | 16.1 nM |
| AUAUGCCAUGUAAGGAUAUACUGGAGCAUAAGCUCGUAGAAGGUACAUGAGGAUCACCCAUGUGGACCCGACAC | 29.9 nM | 34.9 nM | – | – |
| UUUGGUUGUGUAGGAUAUGUGUGGCGGGCUGGCACAGAAGGACAUGAGGAUCACCCAUGUGGUUUGGGUUGGGUGGUUGGCCCG | 943 nM | 771 nM | – | – |
| GCACGGAUGGUAGGAUAUCAUUGCGAUUAGCUAUGAGAAGGGCCACAUGAGGAUCACCCAUGUCCUCUAAUUAGCCUUCCGUGC | 101 nM | 101 nM | – | – |
| UGGAGGUCAGGAUAUGCAUGGCGGGACUUGCGUCGUGGCGUGCAGAAGGGACAUGAGGAUCACCCAUGUGGAGA | 88.6 nM | 112 nM | – | – |
| CCUAGACAUGAGGAUCACCCAUGUGAGGAUAUGAUGCGAUCGUCGAAAGACGAUAGCAUCAGAAGGCACAUAUG | 34.4 nM | 109 nM | – | – |
| UGUCGGAGCAGAGGAUAUUACAUGAGGAUCACCCAUGUAUGAACCAAUAGCUGGAAACAGCAAUGUAAGAAGGCCGCUCCGACA | 5.82 nM | 28.5 nM | – | – |
| UUAGGUCGAAACAUGAGGAUCACCCAUGUGUUGUAAUUAACAUAGGAUAUGUUUAUACUUUUUGGGCAGAAGGAUGAUAUUGCU | – | – | 17.3 nM | 14 nM |
| CCAUAAAAGAUCCAAAAUUACAACAUGAGGAUCACCCAUGUGCAGGAUAUCGUGCCAGUGAUGUACGAGAAGGGCAGACUCUGC | 251 nM | 333 nM | – | – |
| UGGUACUAGGGAGGAUAUCGGAAGAUACAUGAGGAUCACCCAUGUUUAAGAAUGCCGAGAGGCAACUAGAAGGCCCUAGUACCU | – | – | 6.64 nM | 6.13 nM |
| UAUAGGCUAGGAUAUACAACACUUGGUUCAGAUGUUUGAAGACAUGAGGAUCACCCAUGUAGAAGGAGCAUUCA | 33.5 nM | 76.3 nM | – | – |
| GGCGGUCCUUAAUGCACCUGCACAUGAGGAUCACCCAUGUACAGAAGGGCCAGCACCGAAGUAUGGCAGGAUAUGUCGCACGAG | 7.56 nM | 10.1 nM | – | – |
| GGCUGCGUUGUGAAGGAUAUCCGCGUCUGGACAUGAGGAUCACCCAUGUAUGCUUGGAUCGUGCCGGAGAAGGUCACGAAUGAUU | – | – | 34.5 nM | 15.9 nM |
| AGUAGACAAGGAUAUACAUGAGGAUCACCCAUGUGUGAAGGCCAGGAGGCUCCUCCCUGUAGAAGGUGUCGAGU | 104 nM | 293 nM | – | – |
| CUUCGUAUAGAGGAUAUAGGAUACUUCGGUGUCCUAGAAGGCUGUACAUGAGGAUCACCCAUGUACUUCAGAUC | 12.1 nM | 14.3 nM | – | – |
| AAAAUAAGAACAGGAUAUGUGGGUUCGAAGAGUAAAGCUCUCCACAUGAGGAUCACCCAUGUGCCACAGAAGGGUUCGGGUGAU | – | – | 58 nM | 11.8 nM |

| Sequence | apparent Kd [1] | apparent Kd [2] | apparent Kd [3] | apparent Kd [4] |
| --- | --- | --- | --- | --- |
| UCAUUGAUUGUGAGGAUAUCGAUGUGAUGGUUUGUCGAGAAGGCACAUGAGGAUCACCCAUGUGGGUGUGGGCU | 864 nM | 242 nM | – | – |
| AAAAUCUAUAGAGGAUAUCCAUACACUACAUACGGAGAAGGCUAACAAUCAUGAGGACAUGAGGAUCACCCAUGUUGUGACCAU | – | – | 24.8 nM | 17.2 nM |
| AGAAACCAAGGAUAUACAUGAGGAUCACCCAUGUUAGCGUGCAUGCCCUGCCUCAGCUGUAGAAGGUGGACGCC | 25.9 nM | 28.8 nM | – | – |
| AGGCAAUCAGGAUAUACAUGAGGAUCACCCAUGUGUACAAAGCACAUCCGAUCUAGAUGUAGAAGGGAUAUGCA | 19.1 nM | 35.8 nM | – | – |
| CAGUACUGAGGAUAUACAUGAGGAUCACCCAUGUGCCUCAGGUAGGAUACUACCAUUAGUAGAAGGCAGUACUG | 197 nM | 37.7 nM | – | – |
| CGACACAUGAGGGUCUCCCAUGACAUGAGGAUCACCCAUGUGCAGGAUAUACGUGUGAUGGUAUAGUAGAAGGGCACUCUAUGC | 368 nM | 392 nM | – | – |
| UUAUUUAUGCAAGGAUAUCAAUUAUAUACACGUCCUACAUGAGGAUCACCCAUGUUUAGUUUUUUUGAGAAGGUGCAUUGUCGG | – | – | 52.1 nM | 44.5 nM |
| CUAUGUUAGCAGGAUAUGCCAUUAUUCUUUUUCGCAGAAGGGCUUACAUGAGGAUCACCCAUGUUACAUUUCUU | 15 nM | 36.5 nM | – | – |
| CAUACAGUAGUUAGGAUAUUGCAACGUAUACGGAUCGAGAAGGGACAUGAGGAUCACCCAUGUAGAUUGUAAAG | 37.6 nM | 30.7 nM | – | – |
| AGUCCUGACGUCAGGAUAUCCGGCCAAUAGGCCAAGGAGAAGGGACAUGAGGAUCACCCAUGUGCUUGGGUCCG | 23.2 nM | 40.2 nM | – | – |
| UAUUCAUACGAAGGAUAUGGUUACAUGAGGAUCACCCAUGUAUGUAUAUUGAUCUAGUUAUUUAACCAGAAGGUCGAAUAUAAA | 35.4 nM | 72.6 nM | – | – |
| UUCUUUACACGAGGAUAUCAUACAUGAGGAUCACCCAUGUUACUUUGUCUGUUAUUAUGUAUUAUUGAGAAGGCGUUUUUCUUU | 20.7 nM | 17.9 nM | – | – |
| GGGUAGUGAGGAUAUCGUUGUUAGGAGGAGUAGGUAGGAGGCGAGAAGGCACAUGAGGAUCACCCAUGUAUGGA | 36.2 nM | 33.3 nM | – | – |
| UGGUACUAGGGAGGAUAUGGGAAGACACAUGAGGAUCACCCAUGUUUAAGAAUGCCGAGAGGCAACUAGAAGGCCCUAGUACCU | – | – | 71.9 nM | 7.95 nM |
| UUGUUGUAUGUAGGAUAUGCAUAUUAUUAUUAUGCAGAAGGACAUGAGGAUCACCCAUGUAUGUUAUUAUUAUAUGUUAUAUAU | 27.6 nM | 35.6 nM | – | – |
| GGAUGAGAAACUCAUCCAAUACGAACAUGAGGAUCACCCAUGUAGGAUAUGCUACUCAAAGAGUAGCAGAAGGACAUGUGCCUU | 30 nM | 254 nM | – | – |
| ACAUAAAUUCGAGGAUAUCGGUGAUAUAAUUUACGAGAAGGCGAUAAAAGUUGUAAACUUAUAGACAUGAGGAUCACCCAUGUA | – | – | 34.8 nM | 34 nM |
| GUUUUCGCAUGAGGAUAUGCUCGCAUUUCAAGAGCAGAAGGUAUGUCUAUAGACAUGAGGAUCACCCAUGUAUUUAACUUUGAA | – | – | 232 nM | 44.5 nM |
| GCUGCAUGCAGAGGAUAUGACACAUGAGGAUCACCCAUGUAAUAAAUGAGAUUUUCGAAUGUAUCUCAGAAGGCUGCAUGCAGC | 16.6 nM | 89.4 nM | – | – |
| AAUAAGUGAGGAUAUGCGUCUGGUCCCGGGAGGGCUAUAUAACAUGAGGAUCACCCAUGUAGAAGGCACAAUAA | 16.8 nM | 13.9 nM | – | – |
| AUUUUAAUGUCAGGAUAUAUUAGUUUUUACAUAGUAGAAGGGAUAAUUAUACUCAUGUACAUGAGGAUCACCCAUGUUAAAUAU | – | – | 139 nM | 44.5 nM |
| CUAGUAUAUCAGGAUAUGAUUUUAUAUAUUGGAUCAGAAGGGAUAACAUGAGGAUCACCCAUGUUGUGGAGUGA | 110 nM | 360 nM | – | – |
| GGUAAGAUGCAGAAGGUGUUAGCUAGAGCUACGACAUGAGGAUCACCCAUGUACUAGAAACAGUACAAGGAUAUGCAUCUUACC | – | – | 18.4 nM | 6.38 nM |
| GUAGCAAUCGGAGGAUAUGGGUUAUACAUGAGGAUCACCCAUGUUAAUUUACUAGAAGGCCGAUUGCUACAAGAGCGAAAGCUC | – | – | 10.8 nM | 5.7 nM |
| AUAUCCGAAGCAGGAUAUCGACGAGGUGUCGAGGUAGAGCGUACUCACAUGAGGAUCACCCAUGUCGAGAAGGGCUACAGGAUA | 27.8 nM | 52.2 nM | – | – |
| GCGUUCUUGUAGAAGGUACAUGAAUUCUAUUUUUAACACAUGAAACAUGAGGAUCACCCAUGUUGUAAGGAUAUACAUGAACGC | – | – | 6.98 nM | 5.83 nM |
| UUGGACGUCGUAGGAUAUGUAGGAUUUUCCUACAUGAGGAUCACCCAUGUUGACAUGGAAGAAGGACAGAAGGACGAUGUCCAU | – | – | 648 nM | 16.3 nM |

— the EternaBench riboswitch data
